Common to all, as to type: functional
The species named for assay [1] is Rattus norvegicus. In words: Inhibition of oxytocin induced contraction required for uterine relaxant activity in isolated rat uterus preparation.
The species entered for assay [2] is Rattus norvegicus. Briefly: cAmp released in rat at 10 mg. In a few lines:
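Oral dosing of virgin female Sprague–Dawley rats in oestrus. Rats killed 3 h later. Uterine strips weighed and homogenized in Tris–EDTA, then centrifuged at 12,000g. Supernatant TCA removed by ether extraction and pH set to 7.5. cAMP measured by [³H]cAMP competitive binding assay against 0–16 pmol standards, 2 h at 2–8 °C, charcoal separation, scintillation counting.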

For assay [3], the species on record is Rattus norvegicus. In words: Delayed onset of labour in rat by comparing with control at 10 mg. Put shortly: (§1)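 Pregnant Sprague–Dawley rats, six per dose group, dosed orally at 10 and 15 mg/kg/day from gestation day 13 to 21. Reference agent given at 10 mg/kg/day p.o. Onset of labour compared with control.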
The species named for assay [4] is Rattus norvegicus. In words: Delayed onset of labour in rat by comparing with control at 15 mg. Put shortly: as §1

Consider `COCCc1ccc(OCC(O)CNC(C)C(O)c2ccc(O)cc2)cc1.Cl` (centres undefined), for which the IC50 in the assay filed under Rattus norvegicus [1] was found to be 6.02 µmol. Besides, the Activity in the assay listed under Rattus norvegicus [2] was found to be 3.66 pmol; in the assay filed under Rattus norvegicus [3], 27.1 h; in the assay listed under Rattus norvegicus [4] it was 33.7 h.

For `CC(NCC(O)COc1ccc(CC(N)=O)cc1)C(O)c1ccc(O)cc1.Cl` (centres undefined), in the assay listed under Rattus norvegicus [1], the IC50 turned out to be 6.32 µmol. The Activity in the assay listed under Rattus norvegicus [2] was found to be 3.56 pmol; in the assay filed under Rattus norvegicus [3], 24 h; in the assay filed under Rattus norvegicus [4], 31.7 h.

On to `CC(=O)Nc1ccc(OCC(O)CNC(C)C(O)c2ccc(O)cc2)cc1.Cl` (centres undefined), for which the IC50 in the assay listed under Rattus norvegicus [1] came to 6.07 µmol. Further, the Activity in the assay listed under Rattus norvegicus [2] turned out to be 3.48 pmol; in the assay filed under Rattus norvegicus [3], 25 h; in the assay filed under Rattus norvegicus [4] it was 31.8 h.

Take `CC(=O)Nc1ccc(OCC(O)CNC(C)C(O)c2ccc(O)cc2)c(C(C)=O)c1.Cl` (centres undefined): in the assay filed under Rattus norvegicus [1], the IC50 worked out at 6.58 µmol. Besides, the Activity in the assay listed under Rattus norvegicus [2] amounted to 3.53 pmol; in the assay filed under Rattus norvegicus [3], 23.7 h; in the assay listed under Rattus norvegicus [4] it was 30.1 h.

In the case of `CC(COc1ccccc1)NC(C)C(O)c1ccc(O)cc1.Cl` (centres undefined) [ISOXSUPRINE HYDROCHLORIDE], the IC50 in the assay listed under Rattus norvegicus [1] came out at 9.15 µmol. Moreover, the Activity in the assay listed under Rattus norvegicus [2] amounted to 5.03 pmol; in the assay listed under Rattus norvegicus [3], 31.6 h.

These data come from ChEMBL document CHEMBL1139583, “Design, synthesis and evaluation of racemic 1-(4-hydroxyphenyl)-2-[3-(substituted phenoxy)-2-hydroxy-1-propyl]amino-1-propanol hydrochlorides as novel uterine relaxants” (Bioorg Med Chem Lett, 2005).
